# Measured values collected from several papers.
# Lines come from different studies, so protocols differ.
# Effect on: cell growth or viability
SMILES,cell line,test,conditions,IC50 [µM]
C=CCNC1=C2C[C@@H](C)C[C@H](OC)[C@H](O)[C@@H](C)/C=C(\C)[C@H](OC(N)=O)[C@@H](OC)/C=C\C=C(/C)C(=O)NC(=CC1=O)C2=O,ARPE-19,MTT,,1
Cc1cc(Oc2ccc(NC(=O)c3sc(-c4cccnc4)nc3C)cc2)n2ncnc2n1,L02,MTT,,> 50
CO[C@H]1/C=C\C=C(/C)C(=O)NC2=C(c3ccccc3)C(=O)C(NCCN(C)C)=C(C[C@@H](C)C[C@H](OC)[C@H](O)[C@@H](C)/C=C(\C)[C@@H]1OC(N)=O)C2=O,ARPE-19,MTT,,8.2
c1ccc(-c2ccccn2)nc1,L02,MTT,48 h,> 50
Cc1cc(Oc2ccc(NC(=O)c3cnn(-c4ccc(Cl)cc4)c3C(F)(F)F)cc2F)c2nncn2n1,L02,MTT,,> 50
COc1cc2nccc(Oc3ccc(NC(=O)C4(C(=O)Nc5ccc(F)cc5)CC4)cc3)c2cc1OC,OCI-AML-3,trypan blue,72 h,> 9
O=C(N/N=C/c1c(O)ccc2ccccc12)c1cc(-c2ccc3ccccc3c2)n[nH]1,WM-115,MTS,24 h,9.7
COCCCOc1ccnc(COc2ccc(NC(=O)Nc3ccc(Cl)c(C(F)(F)F)c3)cc2)c1C,L02,MTT,72 h,> 100
COc1ccc(C(=O)O[C@@H]2CN3Cc4c(cc5c(c4OC)OCO5)[C@@]24C=C[C@H](OC)C[C@@H]34)cc1OC,PANC-1,WST-1,,2.3
CCN1CCN(c2ccc(Nc3cc(N(C)C(=O)Nc4c(Cl)c(OC)cc(OC)c4Cl)ncn3)cc2)CC1,Li-7,ATP luminescence,96 h,> 1
O=c1[nH]cc(F)c(=O)[nH]1,human Lymphocyte,,72 h,18
C#CCSc1nc(Sc2nnnn2-c2ccccc2)c2nnn(Cc3ccc(OC)cc3)c2n1,OCI-AML-3,MTS,6 days,4.72
C#Cc1cccc(Nc2ncnc3cc(OCCOC)c(OCCOC)cc23)c1,PANC-1,MTT,,0.05
COc1c(C)cnc(COc2ccc(NC(=O)Nc3ccc(Cl)c(C(F)(F)F)c3)cc2)c1C,L02,MTT,72 h,> 100
CC(=O)c1cccc(/N=N/c2cc(/C=C/C(=O)O)ccc2O)c1,PANC-1,MTT,,> 50
Nc1ncc(-c2cnn(C3CCNCC3)c2)cc1-c1nnc(CC2CC2)o1,OCI-AML-3,trypan blue,72 h,0.479
Cc1ccc2c(Cl)cc(Cl)c(O)c2n1,L02,MTT,48 h,> 100
Oc1ccc(Nc2nc(-c3ccc(Cl)cc3)cs2)cc1,WM-115,MTS,72 h,11.7
Cc1c(OCC(F)(F)F)ccnc1COc1ccc(NC(=O)Nc2cccc(C(F)(F)F)c2)cc1,L02,MTT,72 h,> 100
Oc1c(I)cc(Cl)c2cccnc12,L02,MTT,48 h,79
COc1c(C)cnc(COc2ccc(NC(=O)Nc3ccc(Cl)cc3)cc2)c1C,L02,MTT,72 h,> 100
COc1cc2c(Oc3ccc(NC(=O)C4(C(=O)Nc5ccc(F)cc5)CC4)cc3F)ccnc2cc1OCCCN1CCOCC1,L02,MTT,,> 50
COc1ccnc(COc2ccc(NC(=O)Nc3cc(F)cc(F)c3)cc2)c1OC,L02,MTT,72 h,> 100
Cc1cc(Oc2ccc(NC(=O)c3sc(-c4ccccc4)nc3C)cc2F)n2ncnc2n1,L02,MTT,,> 50
COc1ccnc(COc2ccc(NC(=O)Nc3ccc(Cl)cc3)cc2)c1OC,L02,MTT,72 h,> 100
CC(C)[C@H](N)C(=O)N1CCC[C@H]1B(O)O,OCI-AML2,ATP luminescence,48 h,0.08
CCN1C(=O)N(c2c(F)c(OC)cc(OC)c2F)Cc2cnc3[nH]c(CN4CCOCC4)cc3c21,Li-7,ATP luminescence,96 h,0.054
Cc1cc(Oc2ccc(NC(=O)c3sc(-c4ccccn4)nc3C)cc2F)c2nncn2n1,L02,MTT,,> 50
Cc1c(OCC(F)(F)F)ccnc1COc1ccc(NC(=O)Nc2ccc(F)cc2)cc1,L02,MTT,72 h,> 100
COc1cc(-c2ncn(/C=C\C(=O)OC(C)C)n2)cc(C(F)(F)F)c1,OCI-AML2,,72 h,0.017
COc1c(C)cnc(COc2ccc(NC(=O)Nc3ccc(F)cc3)cc2)c1C,L02,MTT,72 h,> 100
CC[C@@H](C)[C@H](N)C(=O)N1Cc2ccccc2C1,OCI-AML2,ATP luminescence,,0.3
Cc1cc(Oc2ccc(NC(=O)c3sc(-c4ccc(F)cc4)nc3C)cc2)c2nncn2n1,L02,MTT,,> 50
Cc1ccc(S(=O)(=O)N(C)CC(=O)N(Cc2ccc(C3CCCCC3)cc2)c2ccc(C(=O)O)c(O)c2)cc1,OCI-AML2,,,35.9
CCn1c(=O)c(-c2ccc(-c3cncs3)cc2Cl)cc2cnc(Nc3ccc(N4CCN(C)CC4)cc3)nc21,PANC-1,MTT,24 h,14.1
